Active and inactive are the calls of the source. The calls are words filed in the database; no cut-off is given here.
What was measured:
[1] = molecular target: T1, Fatty-acid amide hydrolase 1 (Rattus norvegicus) (UniProt P97612); test: Inhibition of rat histidine tagged FAAH expressed in Escherichia coli at 10 uM by coumarin ester substrate fluorescence assay
T1 sequence (whole entry): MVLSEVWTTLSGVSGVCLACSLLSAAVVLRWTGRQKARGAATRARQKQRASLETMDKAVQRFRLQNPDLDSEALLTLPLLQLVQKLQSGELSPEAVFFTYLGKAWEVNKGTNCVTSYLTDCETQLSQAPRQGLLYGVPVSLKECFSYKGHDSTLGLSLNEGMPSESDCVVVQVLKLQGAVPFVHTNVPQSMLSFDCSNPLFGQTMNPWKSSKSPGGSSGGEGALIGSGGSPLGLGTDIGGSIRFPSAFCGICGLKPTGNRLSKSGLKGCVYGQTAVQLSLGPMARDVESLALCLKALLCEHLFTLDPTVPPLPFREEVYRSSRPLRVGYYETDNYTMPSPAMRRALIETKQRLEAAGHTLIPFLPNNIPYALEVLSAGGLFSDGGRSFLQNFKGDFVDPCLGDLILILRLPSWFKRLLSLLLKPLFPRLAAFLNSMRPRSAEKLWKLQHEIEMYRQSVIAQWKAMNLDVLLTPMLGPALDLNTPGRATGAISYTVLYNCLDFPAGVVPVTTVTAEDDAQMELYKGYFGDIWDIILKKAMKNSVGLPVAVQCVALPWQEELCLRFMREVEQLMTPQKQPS

[2] = molecular target: T2, Monoglyceride lipase (Homo sapiens) (UniProt Q99685); test: Inhibition of human N-terminal histidine tagged full length MAGL expressed in Escherichia coli at 10 uM by coumarin ester substrate fluorescence assay
T2 sequence (whole entry): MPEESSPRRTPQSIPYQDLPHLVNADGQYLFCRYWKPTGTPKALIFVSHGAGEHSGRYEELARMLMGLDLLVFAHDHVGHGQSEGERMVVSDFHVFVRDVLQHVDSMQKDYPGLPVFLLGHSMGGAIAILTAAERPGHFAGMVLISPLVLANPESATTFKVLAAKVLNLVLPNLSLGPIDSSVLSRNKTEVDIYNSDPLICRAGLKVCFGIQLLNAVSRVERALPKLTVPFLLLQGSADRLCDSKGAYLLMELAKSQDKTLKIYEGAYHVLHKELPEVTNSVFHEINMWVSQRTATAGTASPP

[3] = molecular target: T3, Diacylglycerol lipase-alpha (Homo sapiens, UniProt Q9Y4D2); test: Inhibition of human DAGLalpha
T3 sequence (Q9Y4D2 whole entry): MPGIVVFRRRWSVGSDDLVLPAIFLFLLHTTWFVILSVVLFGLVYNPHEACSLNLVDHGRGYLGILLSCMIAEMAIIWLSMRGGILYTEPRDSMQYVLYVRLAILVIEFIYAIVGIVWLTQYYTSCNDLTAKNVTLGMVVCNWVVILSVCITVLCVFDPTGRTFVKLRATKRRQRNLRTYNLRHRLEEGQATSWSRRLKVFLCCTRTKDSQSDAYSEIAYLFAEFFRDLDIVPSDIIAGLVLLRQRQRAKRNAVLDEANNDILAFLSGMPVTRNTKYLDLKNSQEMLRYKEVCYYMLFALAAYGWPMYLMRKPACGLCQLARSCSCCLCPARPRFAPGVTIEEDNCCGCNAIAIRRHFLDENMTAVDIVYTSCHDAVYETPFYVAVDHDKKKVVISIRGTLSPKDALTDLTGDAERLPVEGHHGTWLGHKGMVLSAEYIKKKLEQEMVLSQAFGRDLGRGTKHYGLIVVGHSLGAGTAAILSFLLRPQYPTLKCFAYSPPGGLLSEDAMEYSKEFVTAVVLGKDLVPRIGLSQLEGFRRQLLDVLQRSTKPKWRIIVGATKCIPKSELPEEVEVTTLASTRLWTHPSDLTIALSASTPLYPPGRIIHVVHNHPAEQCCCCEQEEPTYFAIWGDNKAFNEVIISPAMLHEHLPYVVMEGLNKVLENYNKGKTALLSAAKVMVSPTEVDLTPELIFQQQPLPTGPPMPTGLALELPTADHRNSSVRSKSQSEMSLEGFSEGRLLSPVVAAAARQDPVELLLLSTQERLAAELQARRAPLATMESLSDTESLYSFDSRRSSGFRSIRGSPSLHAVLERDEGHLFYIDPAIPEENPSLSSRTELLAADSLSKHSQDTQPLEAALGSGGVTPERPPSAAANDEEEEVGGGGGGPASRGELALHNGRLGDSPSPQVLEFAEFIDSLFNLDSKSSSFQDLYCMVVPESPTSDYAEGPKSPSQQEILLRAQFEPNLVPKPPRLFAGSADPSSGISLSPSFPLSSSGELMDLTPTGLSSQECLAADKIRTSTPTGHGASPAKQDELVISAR

[4] = molecular target: T4, Fatty-acid amide hydrolase 1 (Rattus norvegicus, UniProt P97612); test: Inhibition of rat histidine tagged FAAH expressed in Escherichia coli by coumarin ester substrate fluorescence assay
T4 sequence (P97612 whole entry): T1 sequence (whole entry)

[5] = molecular target: T5, Diacylglycerol lipase-alpha (Homo sapiens) (UniProt Q9Y4D2); test: Inhibition of human DAGLalpha expressed in HEK293T cell membrane using [14C]SAG substrate at 10 uM in detergent free solution by […]; format: cell-based; conditions: HEK-293T
T5 sequence (whole entry): T3 sequence (Q9Y4D2 whole entry)

[6] = molecular target: T5, Diacylglycerol lipase-alpha (Homo sapiens); test: Inhibition of human DAGLalpha expressed in HEK293T cell membrane using [14C]SAG substrate at 10 uM in detergent free solution by scintillation counting based radio-TLC assay; conditions: HEK-293T
[7] = molecular target: T5, Diacylglycerol lipase-alpha (Homo sapiens); test: Inhibition of human DAGLalpha expressed in HEK293T cell membrane using [14C]SAG substrate at 10 uM using JZL184 pretreated protein in detergent free solution by […]; format: cell-based; conditions: HEK-293T
[8] = species: Sus scrofa; test: Inhibition of porcine pancreatic lipase type 2 at 10 uM by FRET assay
[9] = test system: Bacteria; test: Inhibition of bacterial lipoprotein lipase at 10 uM by FRET assay
[10] = molecular target: T6, Diacylglycerol lipase-alpha (Mus musculus) (UniProt Q6WQJ1); test: Inhibition of mouse DAGLalpha expressed in HEK293T cell membrane using [14C]SAG substrate at 10 nM by scintillation counting based radio-TLC assay; format: cell membranes; conditions: HEK-293T
T6 sequence (whole entry): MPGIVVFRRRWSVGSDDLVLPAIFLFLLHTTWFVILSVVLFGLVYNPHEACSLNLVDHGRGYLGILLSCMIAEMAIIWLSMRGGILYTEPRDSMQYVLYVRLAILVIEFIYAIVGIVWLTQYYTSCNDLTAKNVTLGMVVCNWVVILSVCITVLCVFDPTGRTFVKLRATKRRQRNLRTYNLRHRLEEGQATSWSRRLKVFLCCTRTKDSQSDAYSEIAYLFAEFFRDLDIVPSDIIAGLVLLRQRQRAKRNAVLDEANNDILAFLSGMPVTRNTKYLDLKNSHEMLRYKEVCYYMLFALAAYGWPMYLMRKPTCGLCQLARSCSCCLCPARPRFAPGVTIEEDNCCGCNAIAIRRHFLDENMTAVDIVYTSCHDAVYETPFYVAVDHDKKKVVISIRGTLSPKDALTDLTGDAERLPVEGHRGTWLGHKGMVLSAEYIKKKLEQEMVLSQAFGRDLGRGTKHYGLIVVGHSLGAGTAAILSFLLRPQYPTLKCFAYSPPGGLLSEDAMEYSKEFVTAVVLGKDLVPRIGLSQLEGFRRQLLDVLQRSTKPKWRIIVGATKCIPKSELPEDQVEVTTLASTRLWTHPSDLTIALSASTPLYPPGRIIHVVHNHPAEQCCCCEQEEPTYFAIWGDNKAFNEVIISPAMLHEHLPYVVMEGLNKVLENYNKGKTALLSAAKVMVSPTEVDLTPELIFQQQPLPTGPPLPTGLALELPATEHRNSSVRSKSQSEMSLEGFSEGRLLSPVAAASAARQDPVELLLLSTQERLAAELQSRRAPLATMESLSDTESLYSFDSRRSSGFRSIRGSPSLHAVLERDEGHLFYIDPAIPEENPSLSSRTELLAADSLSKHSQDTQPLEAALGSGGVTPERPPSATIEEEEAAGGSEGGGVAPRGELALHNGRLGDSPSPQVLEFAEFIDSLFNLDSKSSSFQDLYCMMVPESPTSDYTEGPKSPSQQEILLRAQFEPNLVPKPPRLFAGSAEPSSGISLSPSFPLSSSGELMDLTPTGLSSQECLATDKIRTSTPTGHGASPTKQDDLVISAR

[11] = molecular target: T6, Diacylglycerol lipase-alpha (Mus musculus); test: Inhibition of mouse DAGLalpha expressed in HEK293T cell membrane using [14C]SAG substrate at 10000 nM by scintillation counting based radio-TLC assay; format: cell membranes; conditions: HEK-293T
[12] = molecular target: T5, Diacylglycerol lipase-alpha (Homo sapiens); test: Inhibition of human DAGLalpha expressed in HEK293T cell membrane using [14C]SAG substrate at 10 uM in detergent free solution using JZL184 pretreated protein by scintillation counting based radio-TLC assay; format: cell membranes; conditions: HEK-293T
Method in brief: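 Same hDAGLα radio-TLC as above: Tris/CaCl2 pH 7.4, 15 min inhibitor preincubation at 37 °C, 20 μM [14C]SAG for 20 min at 37 °C, TLC with phosphorimaging, activity as (2-AG+AA)/total label.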

[13] = molecular target: T5, Diacylglycerol lipase-alpha (Homo sapiens); test: Inhibition of human DAGLalpha expressed in HEK293T cell membrane using [14C]SAG substrate at 10 uM in presence of 0.05% Triton X-100 by scintillation counting based radio-TLC assay; format: cell membranes; conditions: HEK-293T
Method in brief: (§1)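 Sonicated HEK293T protein (100 μg) in 50 mM Tris pH 7.4 with 10 mM CaCl2. Inhibitor in DMSO (10% DMSO standard) preincubated 15 min at 37 °C. [14C]SAG was added to 20 μM final for 20 min at 37 °C, with Triton X-100 where the line states it. Quenched with 2:1 CHCl3/MeOH. Silica TLC in CHCl3/MeOH/NH4OH 86:14:0.75, then 12 h phosphorimaging. Activity = (2-AG+AA)/(2-AG+AA+SAG). Background-subtracted; n=1–2.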

[14] = molecular target: T5, Diacylglycerol lipase-alpha (Homo sapiens); test: Inhibition of human DAGLalpha expressed in HEK293T cell membrane using [14C]SAG substrate at 10 uM in presence of 0.015% Triton X-100 by scintillation counting based radio-TLC assay; format: cell membranes; conditions: HEK-293T; method in brief: as §1
[15] = molecular target: T5, Diacylglycerol lipase-alpha (Homo sapiens); test: Inhibition of human DAGLalpha expressed in HEK293T cell membrane using [14C]SAG substrate at 10 uM in presence of 0.05% Triton X-100 by […]; format: cell-based; conditions: HEK-293T
[16] = molecular target: T2, Monoglyceride lipase (Homo sapiens); test: Inhibition of human N-terminal histidine tagged full length MAGL expressed in Escherichia coli at 100 nM by coumarin ester substrate fluorescence assay
[17] = molecular target: T1, Fatty-acid amide hydrolase 1 (Rattus norvegicus); test: Inhibition of rat histidine tagged FAAH expressed in Escherichia coli at 1 uM by coumarin ester substrate fluorescence assay

Work on `O=C(NCCCCCCNC(=O)ON=C1CCCCC1)ON=C1CCCCC1` yielded an inhibition [1] of 95%, an inhibition [2] of 22% and an IC50 [3] of 65000 nM. It also gave an IC50 [4] of 2240 nM, an inhibition [5] of 70% and an inhibition [6] of 30%. For the same molecule, the inhibition [7] was 40%, the inhibition [8] was 78% and the inhibition [9] was < 0%.

`NC(=O)c1cccc(-c2cccc(OC(=O)NC3CCCCC3)c2)c1` was tested, and the inhibition [2] was 18%, the inhibition [10] was “inactive” and the inhibition [5] was 22%. The inhibition [6] was “inactive”, the inhibition [7] was 7% and the inhibition [8] was 68%. The inhibition [9] was 21% and the inhibition [11] was < 0%.

In the case of `O=C(N[C@H]1COC1=O)OCc1ccccc1`, the inhibition [1] is reported as 10%, the inhibition [12] is reported as < 0% and the inhibition [2] is reported as 13%. For the same molecule, the inhibition [10] was “inactive”, the inhibition [5] was 17% and the inhibition [6] was “inactive”. The inhibition [7] was 7%, the inhibition [8] was < 0% and the inhibition [9] was < 0%.

For `O=C(Oc1ccc([N+](=O)[O-])cc1)N1CCN(Cc2cccc(Oc3ccccc3)c2)CC1`, the inhibition [10] was “inactive”, the inhibition [5] was 84% and the inhibition [6] was “inactive”. For the same molecule, the inhibition [7] was 55%, the inhibition [8] was 43% and the inhibition [9] was < 0%. For the same molecule, the inhibition [11] was 10%.

`CCCCCCCCCCCCCC1CC(=O)O1` (racemic) was tested, and the inhibition [13] was 25%, the inhibition [1] was 10% and the inhibition [2] was 4%. For the same molecule, the inhibition [14] was 45%, the inhibition [15] was 72% and the inhibition [5] was 14%. The inhibition [8] was 38%, the inhibition [9] was < 0% and the inhibition [11] was < 0%.

Molecule `CCCCCCC[C@@H]1OC(=O)[C@H]1CCCCCC` (racemic) has an inhibition [1] of 79%, an inhibition [2] of 55% and an inhibition [14] of 37%. The inhibition [7] was 69%, the inhibition [8] was 96% and the inhibition [9] was 67%.

Work on `CCCCCCC[C@H]1OC(=O)[C@H]1CCCCCC` (racemic) yielded an inhibition [1] of 94%, an inhibition [2] of 100% and an inhibition [14] of 25%. For the same molecule, the inhibition [16] was 66%, the inhibition [17] was 13% and the inhibition [7] was 65%. The inhibition [8] was 94% and the inhibition [9] was 33%.

`O=S(=O)(F)Cc1ccccc1` [PHENYLMETHYLSULFONYLFLUORIDE] was tested, and the inhibition [10] was “inactive”, the IC50 [4] was 833 nM and the inhibition [9] was < 0%.
